Data from ChEMBL document CHEMBL4513216, “Probing the Open Global Health Chemical Diversity Library for Multistage-Active Starting Points for Next-Generation Antimalarials” (ACS Infect Dis, 2020).

Assay: Toxicity liver stage against HepG2, at 10uM
Format: cell-based
Design: test concentration 10 uM, cell line HepG2-A16-CD81EGFP
Details: human, HepG2-A16-CD81EGFP cells; read-out: INHIBITION
How it was run: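 Uninfected HepG2-A16-CD81EGFP cells, 3 × 10^3 per well, 1536-well, plated on prespotted compound at 10 μM final, parasite-free screening media added to match infected plates; puromycin 10 μM positive, DMSO 0.5% negative; run in parallel with 48 h PbLuc assay at 37 °C, 5% CO2; viability by CellTiter-Glo luminescence, normalized to controls.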

| Structure (SMILES) | cytotoxicity at 10 µM [%] |
| --- | --- |
| CCOc1ccc(Cl)c(C(=O)N2CCCSCC2)n1 | -4.03 |
| O=C(NC1CCCN(c2ccc(OC(F)F)cc2)C1)c1ccon1 (stereo unspecified) | -7 |
| COCCNC(=O)[C@H]1CN(c2nnc(C)s2)C[C@H]2OCC[C@@H]12 | -1.96 |
| CCOc1ncccc1Cn1cc(-c2nccn2C)nn1 | -1.38 |
| Cc1ccc(-c2nc(CNC(C)CCO)[nH]c2-c2ccccn2)cc1 (stereo unspecified) | -6.78 |
| CCN(CC1CCOC1)C(=O)c1ccc(COc2ccccc2C#N)o1 (stereo unspecified) | 3.34 |
| COc1ccc(CNCCc2cc(F)cc3c2OCOC3)cc1OC | -6.9 |
| N#Cc1ccc(NCC(O)c2ccco2)c(C(F)(F)F)c1 (stereo unspecified) | -31.7 |
| Clc1ccc2oc(C3CCN(Cc4cccnc4)CC3)nc2c1 | 9.82 |
| CCN1CCN(C2CCN(CCOc3ccc(F)cc3)CC2)C1=O | -5.38 |
| CCOC(C)C(=O)NCc1cccc(CN2CCCCCC2)c1 (stereo unspecified) | 15.5 |
| COc1cnc(N2CCCC(c3ncc[nH]3)C2)nc1 (stereo unspecified) | -0.268 |
| Cc1ncsc1CCN(C)C(=O)CN1CCCCC1=O | -14.8 |
| CC(=O)Nc1nc(CN2CCCC2Cn2cccn2)cs1 (stereo unspecified) | -14.4 |
| CCc1noc(CN2CCN(C(=O)c3ccccn3)CC2)n1 | -0.775 |
| COc1cc(CCC(=O)N2CCC(c3cc4ncc(C)nc4[nH]3)C2)on1 (stereo unspecified) | 1.92 |
| CCn1cnnc1CCNC(=O)c1ccc(Br)cc1F | -29.7 |
| CCc1nc(CCNC(=O)Nc2ccc(C(=O)NC)cc2)cs1 | 7.51 |
| CN1CCCN(c2nccc(-c3cncnc3C3CCCCC3)n2)CC1 | -6.25 |
| CN1C(=O)CO[C@H]2CN(C(=O)c3ccc4c(c3)CCCC4)C[C@@H]21 | 5.45 |
| Cc1cc(N2CCCN(c3ccnc(C)c3)CC2)ccn1 | -0.943 |
| O=C(NCc1ccco1)Nc1ccc2nc(N3CCOCC3)oc2c1 | 4.17 |
| CN1[C@H](CN2CCCC2)C[C@@H]2CN(C(=O)c3cccn3C)CC[C@@H]21 | 5.57 |

| Structure (SMILES) | cytotoxicity at 10 µM [%] |
| --- | --- |
| CCc1ccc(CN(Cc2ccccc2)CC(C)CO)nc1 (stereo unspecified) | 9.11 |
| CC(C)n1[nH]c(=O)c2c1NC(=O)CC2c1cccc(Br)c1 (stereo unspecified) | 5.28 |
| O=C(NCCCn1ccnc1)N1CCCC1c1ccncc1 (stereo unspecified) | 25.4 |
| COC(=O)C1Cc2nc[nH]c2CN1Cc1ccc(Sc2ncccn2)o1 (stereo unspecified) | -3.94 |
| Cc1c(C2SCC(=O)Nc3c2c(O)nn3C(C)C)cnn1C (stereo unspecified) | 2.39 |
| COc1ccc(O[C@H]2COCCN(Cc3cccc4c3OCO4)C2)cc1 | 0.375 |
| COc1ccc(CNC(=O)Nc2cccnc2N2CCCC2)cc1O | -10.7 |
| CC(C)c1ncc(CN2CCC(CO)C2)cn1 (stereo unspecified) | -25.8 |
| CN(C)C(=O)CNC(=O)c1ccc(Cl)cc1F | -7.04 |
| O=C(Nc1ccc(-c2ccccc2)cn1)C1CCCN1C(=O)C1CC1 (stereo unspecified) | -1.6 |
| CCc1nc(CC(=O)N2CCn3c(nnc3C(C)C)C2)cs1 | -6.72 |
| O=C(CCN1CCN(c2ccc3nncn3n2)CC1)NC1CCCC1 | -27.5 |
| COCc1cc(CNC(=O)c2c(C)cc(C)[nH]c2=O)n[nH]1 | -4.69 |
| CC(=O)c1cc2c(=O)[nH]c(=O)n(C)c2nc1C | -2.89 |
| Cc1nonc1CN1CC[C@@](O)(C2CCC2)[C@H](C)C1 | 17.5 |
| O=C(O)[C@]12CCCN(C3CCOC3)C[C@H]1CN(c1ncccn1)C2 (stereo partly specified) | -97.4 |
| Cc1cccc(N2CCC3(CCN(C(=O)c4cccnc4)CC3)C2)n1 | -0.482 |
| FC(F)(F)c1cccc(CNc2nccc(C(F)(F)F)n2)c1 | -19 |
| CCC[C@H]1CN(Cc2ccc3c(c2)OCCO3)C[C@@H]1NC(=O)COC | -4.19 |
| CN(CCN1CCN(c2ccccc2)CC1)C(=O)Nc1ccccn1 | 6.37 |
| Cn1nccc1CN1CCOC(c2ccc(-c3cncnc3)cn2)C1 (stereo unspecified) | 3.27 |
| CCC(C(=O)NCc1csc(-c2ncccn2)n1)n1cccn1 (stereo unspecified) | -5.79 |
| CSC(CNS(N)(=O)=O)c1cccc(Cl)c1 (stereo unspecified) | -14.3 |

| Structure (SMILES) | cytotoxicity at 10 µM [%] |
| --- | --- |
| c1csc(-c2nc(CN3CCOC(Cn4cccn4)C3)cs2)c1 (stereo unspecified) | -8.25 |
| CC(C)c1cc(C2CCN(C(=O)Cn3nc4ccccc4n3)CC2)[nH]n1 | 0.685 |
| CS(=O)(=O)c1ccc2c(c1)N(C(=O)Cc1ccc(F)cc1)CCC2 | 9.95 |
| Cc1cc(N(Cc2ccccc2F)C2CC2)n2nc(C(F)(F)F)nc2n1 | 0.43 |
| O=C(c1ccco1)N1CCc2ncc(CN3CCOCC3)n2CC1 | -78.7 |
| O=c1[nH]c2ccc(S(=O)(=O)N(CCO)Cc3ccncc3)cc2[nH]1 | 1.07 |
| CCOC(=O)C(CO)NC(=O)CCc1cccc(OC2CCCC2)c1 (stereo unspecified) | -7.08 |
| CS(=O)(=O)CCNCc1ccc(OCc2ccccn2)cc1 | -128 |
| Cn1cc(C2CCCN2Cc2csc(Cc3ccccc3)n2)cn1 (stereo unspecified) | -1.19 |
| Cc1ccc(OCCC(=O)N(C)CC(=O)Nc2cc(C)on2)c(C)c1 | -16.9 |
| O=C(c1ccc(Cn2cccc2)cc1)N1CCN(CCO)CC1 | -3.69 |
| CCCc1noc(CN2CCCC2c2noc(C3CC3)n2)n1 (stereo unspecified) | -13 |
| CCn1cc2c(n1)CN(S(=O)(=O)c1cccnc1)CC2COC (stereo unspecified) | 5.74 |
| CS(=O)(=O)N1CCN2C(=O)N(C3CCCCC3)C[C@H]2C1 | 7.77 |
| CCNc1nnc(CCn2nc(C)c(Br)c2C)s1 | 2.14 |
| Cc1nc(-c2noc3ccc(C(=O)NCCN4CCOCC4)cc23)cs1 | 4.19 |
| O=C(NCC1CC1)C1CSCN1S(=O)(=O)c1ccccc1 (stereo unspecified) | -4.43 |
| O=C1C[C@@H]2CC[C@H](CN1)N2c1cc(-c2ccccc2F)nc2ccnn12 | 20.4 |
| CC(C)Cc1nc(NC(=O)c2cccnc2)n[nH]1 | -1.18 |
| N#Cc1c2n(c3c(=O)[nH]cnc13)CCCCC2 | 5.5 |
| Cc1ncc(CNC(=O)c2oc3ccccc3c2CN(C)C)s1 | 13.5 |
| Cc1csc2ncc(-c3ccnc(NC4CCOCC4)n3)c(=O)n12 | -4.36 |
| Cc1nc(CN2CCCC(N(C)c3cnc4ccccc4n3)C2)no1 (stereo unspecified) | -14.6 |

| Structure (SMILES) | cytotoxicity at 10 µM [%] |
| --- | --- |
| CN(C(=O)Cn1nc(-c2ccccc2F)ccc1=O)C1CCS(=O)(=O)C1 (stereo unspecified) | 2.21 |
| O=C(Cc1cccnc1)N1CC(Cc2nccc3cc[nH]c23)C1 | 4.87 |
| COc1ccc2[nH]nc(CN3CCC(C(C)N4CCCC4)CC3)c2c1 (stereo unspecified) | -4.13 |
| CNc1nc(C)c(C(=O)N2C[C@@H]3CC[C@H]2CN(c2cnccn2)C3)s1 | 13.6 |
| COc1ccnc(NCC2CN(C3CC3)CCO2)n1 (stereo unspecified) | -7.97 |
| CN1C(=O)CCC12CCN(S(=O)(=O)c1ccccc1)CC2 | -9.75 |
| CCn1ccnc1CN1CCCN(C(=O)c2sccc2C#N)CC1 | -8.08 |
| CN(CC(O)C1CC1)C(=O)Nc1cc(F)cc(Br)c1 (stereo unspecified) | -3.85 |
| CN(C)C(=O)N1CCCC2(CCN(Cc3ccncc3)C2)C1 (stereo unspecified) | 7.61 |
| CN1CCN(Cc2cn3c(n2)CN(C(=O)N2CCCC2)CC3)CC1 | 3.23 |
| O=S(=O)(Cc1ccccc1)NCc1ccnc(O)c1 | -1.2 |
| Cc1nc(CN2CCCC(Nc3ncnc4ccccc34)C2)no1 (stereo unspecified) | 50 |
| COc1ccc(F)cc1-c1nc2c([nH]1)c(C1CC1)nn2C | -2.18 |
| c1csc(CN2CCOCC3(CCN(C4CCOCC4)C3)C2)n1 (stereo unspecified) | 0.487 |
| Cc1nn(C)c(N(C)C)c1CNCCCNS(C)(=O)=O | -5.98 |
| OC(CNCCn1cccn1)COc1ccc(Br)cc1 (stereo unspecified) | -8.03 |
| COc1ccc(CN2CCOC3(CCCN(C(C)=O)C3)C2)cc1 (stereo unspecified) | 3.88 |
| CCOc1ncccc1C(=O)N1CCCC(c2nccn2CCOC)C1 (stereo unspecified) | -9.12 |
| COC(=O)C(C)(C)NC(=O)c1cnc(C(C)(C)C)s1 | 3.87 |
| Cc1ccccc1C(CC(=O)NCC(N)=O)c1ccccc1 (stereo unspecified) | 5.17 |
| COC[C@]1(O)CCN(Cc2cnc(N(C)C)nc2)CC1(C)C | -5.03 |
| CC(C)C(C)(C#N)NC(=O)Cn1cc(-c2ccccc2)cn1 (stereo unspecified) | 8.34 |
| O=C(NC[C@H]1OC[C@@H]2CCN(Cc3ccco3)C[C@@H]21)c1ccsc1 | -18.3 |

| Structure (SMILES) | cytotoxicity at 10 µM [%] |
| --- | --- |
| O=C(c1cccnn1)N1C[C@@H]2CC[C@H](Oc3cccc(F)c3)[C@@H]2C1 | -13.6 |
| Cc1noc(C)c1CN1CCO[C@H]2CN(C(=O)C3CCOCC3)C[C@H]21 | 0.845 |
| O=C(NC[C@H]1OC[C@@H](NCc2ccccn2)[C@@H]1O)N1CCOCC1 | 0.15 |
| CCOc1nn(CC)cc1-c1nnc(SCc2cccnc2)n1CC | -0.244 |
| CN(Cc1ccc(Cl)s1)C(=O)CN(C)C1CCCc2ccccc21 (stereo unspecified) | 21.4 |
| Cc1nn(C)c(C)c1NC(=O)CNC(c1ccc(F)cc1)C1CCC1 (stereo unspecified) | -1.65 |
| CNS(=O)(=O)c1ccc(CN2CCC(c3ccncc3)CC2)cc1 | 10 |
| CC(C)N(Cc1nc2c(cnn2C)c(=O)[nH]1)c1ccccc1 | -12.6 |
| N#Cc1cccc(N2CCCC(CO)(CCOc3ccccc3)C2)n1 (stereo unspecified) | -47.2 |
| O=S(=O)(C1CC1)N1Cc2[nH]nc(COCC3CC3)c2C1 | 16.4 |
| COc1ccccc1C(=O)NCC(c1cccn1C)N1CCOCC1 (stereo unspecified) | 7.11 |
| OC(COc1ccccc1)CN1CCN(c2nccs2)CC1 (stereo unspecified) | 13.1 |
| Cc1nccn1CCN(C)c1nc(-c2ccc(Cl)cc2)nc2c1CNC2 | -29.5 |
| CC(C)(O)CN1CCN(C(=O)c2cccc3cccnc23)CC1 | -10.7 |
| COCc1ccc(CN2CCC(O)(Cn3ccc4ncccc43)CC2)o1 | 4.45 |
| O=C1CO[C@@H]2CN(C3CCOCC3)C[C@H]2N1Cc1ccncc1 | -151 |
| O=C(Cc1cccc(F)c1)N1CCn2cc(Cn3cccn3)nc2C1 | -84.3 |
| Cc1ccnn1CC(=O)N(C)Cc1ccc(-n2cccn2)cc1 | 0.0616 |
| N#Cc1ccccc1OCCN1CCCC1Cn1cccn1 (stereo unspecified) | -9.14 |
